From PubChem
ROMK mod: ROMK potassium channel modulators, primary screen, cell-based, thallium flux, MLSMR library; ATP-sensitive inward rectifier potassium channel 1 (Homo sapiens), P48048; Tet-inducible ROMK, thallium flux fluorescence; actives lie on both sides; B-score at 10 µM; 130,000 tested, 2% active; AID 1918, 2009;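 active = signal ratio slope over the read window, or its plate-corrected B-score, at least 3 SD from the plate mean, either direction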;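 note: B-score of the F/F0 ratio slope over 7 to 12 s after thallium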
Target sequence (P48048 whole entry, looked up): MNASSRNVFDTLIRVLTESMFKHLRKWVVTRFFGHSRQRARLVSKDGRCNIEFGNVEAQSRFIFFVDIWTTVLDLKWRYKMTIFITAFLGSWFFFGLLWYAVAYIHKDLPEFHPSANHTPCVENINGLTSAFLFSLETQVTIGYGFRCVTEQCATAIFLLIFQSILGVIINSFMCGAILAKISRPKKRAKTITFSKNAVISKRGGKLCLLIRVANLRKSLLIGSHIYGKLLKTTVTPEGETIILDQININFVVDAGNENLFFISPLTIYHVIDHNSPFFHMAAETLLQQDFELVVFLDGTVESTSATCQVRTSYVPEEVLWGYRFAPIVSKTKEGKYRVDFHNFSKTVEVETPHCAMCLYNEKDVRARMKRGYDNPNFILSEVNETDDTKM
WT yeast gro inh: growth inhibition of WT strain, primary screen, mitochondrial fusion inhibitor project, WT and mutant strains, chemical genetic; inhibition, % at 10 µM; AID 1362, 2008; mitochondrial fusion phenotypic screen; 190,000 tested, 2.1% active; in the data active = inhibition above about 58%; tested in S. cerevisiae
L major viab: Leishmania major promastigote growth inhibition, primary screen; Leishmania major promastigotes, resazurin fluorescence viability; inhibition, % at 10 µM; 200,000 tested, 9% active; in the data active = inhibition above about 50%;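 note: promastigotes grown with compound for 44 hours at 28 °C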
Diaph inh CS: diaphorase inhibitors and chemical oxidizers, primary screen, counter-screen for diaphorase-coupled primary assays, biochemical, uHTS, resorufin fluorescence; 190,000 tested, 0.69% active; inhibition, % at 20 µM; diaphorase resazurin-to-resorufin fluorescence, NADH, 16 min; bacterial (C. kluyveri) enzyme, not human; AID 1217, 2008;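 active = primary screen inhibition at 20 µM above a set limit, cut at about 50% in these data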;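 note: plate controls were DMSO with full reaction for no effect and wells lacking NADH for full effect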
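material = Clostridium kluyveri diaphorase enzyme | amount = 0.14 U/mL diaphorase, enzyme working solution | schedule = incubation 16 min, room temperature | detection = fluorescence of resorufin formed from resazurin, Ex 544/Em 590 nm | benchmarks = positive control minus NADH, DMSO neutral control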
Diaph act CS: compounds boosting diaphorase resazurin reduction – biochemical, uHTS, resorufin fluorescence, counter-screen for diaphorase-coupled primary assays, primary screen; activation factor at 20 µM; 190,000 tested, 0.005% active; Diaphorase/resazurin coupled assay, 16 min; hits give high values; 1 = vehicle wells, 0 = NADH-free wells;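 active = diaphorase activity raised at least twofold by the compound at 20 µM; inactive = activation factor below 2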
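Measured by – red resorufin fluorescence at 544/590 nm excitation/emission · Test system – Clostridium kluyveri diaphorase, purified enzyme · Incubation – reaction time 16 min, room temperature · Buffer or medium – 50 mM HEPES pH 7.4 with 4.542 mM MgCl2, 0.005% Tween 20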
KCC2 mod: KCC2 cotransporter modulators, thallium flux, primary screen, cell-based, HEK293 KCC2, FluoZin-2 fluorescence, MLSMR | 190,000 tested, 2.2% active | AID 1456, 2008 | KCC2 cells, thallium flux FluoZin-2 fluorescence | B-score of Tl+ flux slope (higher = more flux/activation; lower = inhibition) at 10 µM;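 active = thallium flux slope and its plate-corrected score both differing from the plate sample mean at a set confidence after two filtering rounds, in either direction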;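 note: slope of fluorescence scaled to starting intensity during 10 to 20 s after thallium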
ROMK hit retest: ROMK channel modulator hit retest, confirmation, cell-based, thallium flux, duplicate, resupplied hits; fluorescence ratio; hits give low values; normalized thallium flux (F/F0 slope) at 10 µM; shares compounds with ROMK mod; AID 1917, 2009; 3,000 tested, 54% active;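 active = Flux at 10 µM at least 3 SD below or above vehicle control mean in one or both replicates; inconclusive = no clear call, values can overlap the other calls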
Numbers without * were called inactive. The list is not random: actives were taken first. Their share in the collection is about 12%.

What do the screens show for `CCOC(=O)C1CCCN(c2c(C(=O)c3ccccc3)cnc3ccc(OC)cc23)C1` (stereo not given)?
ROMK mod: 1.3; WT yeast gro inh: 4; L major viab: 49; Diaph inh CS: 9; Diaph act CS: 0.9; KCC2 mod: -2.9

What do the screens show for `CC1CCN(CCCNC(=O)c2ccc3c(=O)n(Cc4ccc(Cl)cc4)c(=S)[nH]c3c2)CC1`?
ROMK mod: -2.7*; WT yeast gro inh: 19; L major viab: 100*; Diaph inh CS: -70; Diaph act CS: 1.7; KCC2 mod: 1.3; ROMK hit retest: 0.061*

How did CCN(CC)C(=O)c1ccc(-c2ccccc2)cc1 do in these assays?
ROMK mod: -0.9; WT yeast gro inh: -1; L major viab: -10; Diaph inh CS: -4; Diaph act CS: 1; KCC2 mod: -0.72

How did COc1ccc(-n2cc(CNCCc3cnc[nH]3)c(-c3cccc(F)c3)n2)cc1 do in these assays?
ROMK mod: -1.9*; WT yeast gro inh: 0; L major viab: 100*; ROMK hit retest: 0.061*

How did O=c1[nH]c(=O)n(Cc2ccco2)c2c1C(C(F)(F)F)(C(F)(F)F)N=C(CCc1ccccc1)N2 do in these assays?
WT yeast gro inh: 13; L major viab: 28; Diaph inh CS: -26; Diaph act CS: 1.3; ROMK hit retest: 0.063*

Results for O=C(c1cc(COc2ccc3ncccc3c2)on1)N1CCCCCC1 ?
ROMK mod: -1.2; WT yeast gro inh: -1; L major viab: 7; Diaph inh CS: 18; Diaph act CS: 0.8; KCC2 mod: -1.7

Results for CN(C)/C=C(/C(=O)c1ccc(Cl)cc1)S(=O)(=O)c1ccc(Cl)cc1 ?
WT yeast gro inh: 5; L major viab: -5; Diaph inh CS: 7; Diaph act CS: 0.9; KCC2 mod: -0.1; ROMK hit retest: 0.082

Results for c1ccc(-n2cc(CNCCc3cscn3)c(-c3ccc4c(c3)OCO4)n2)cc1 ?
ROMK mod: -3.1*; WT yeast gro inh: 5; L major viab: 16; Diaph inh CS: -7; Diaph act CS: 1.1; KCC2 mod: 1.3; ROMK hit retest: 0.05*

How did CCCCc1ccc(S(=O)(=O)NCCc2ccncc2)cc1 do in these assays?
WT yeast gro inh: 6; L major viab: 84*; Diaph inh CS: 3; Diaph act CS: 1; ROMK hit retest: 0.062*

What do the screens show for `O=C(Cc1ccc(-n2cccc2)cc1)NCc1cccs1`?
ROMK mod: 3.4*; WT yeast gro inh: -8; L major viab: -2; Diaph inh CS: 7; Diaph act CS: 0.9; ROMK hit retest: inconclusive

Results for O=C(CC(c1ccccc1)c1ccccc1)Nc1ccncc1 ?
KCC2 mod: 0.19; ROMK hit retest: 0.079

What do the screens show for `Cc1cccc(NC(=S)N2CCN(Cc3ccccc3)CC2)c1C`?
WT yeast gro inh: 30; L major viab: -4; Diaph inh CS: 18; Diaph act CS: 0.8; KCC2 mod: -2.6

How did O=C(N/N=C/c1cccc([N+](=O)[O-])c1)c1ccc(COc2ccccc2-c2ccccc2)cc1 do in these assays?
ROMK mod: -0.088; WT yeast gro inh: 19; L major viab: 4; Diaph inh CS: 10; Diaph act CS: 0.9; KCC2 mod: 0.15

Results for NC(=O)CSc1ccc(F)cc1 ?
ROMK mod: 0.26; WT yeast gro inh: -3; L major viab: 4; Diaph inh CS: 5; Diaph act CS: 1; KCC2 mod: -0.77

How did COC(=O)C1CCN(C(=O)CSc2ccccc2)CC1 do in these assays?
ROMK mod: -0.39; WT yeast gro inh: -8; L major viab: 44; Diaph inh CS: 12; Diaph act CS: 0.9; KCC2 mod: -0.5; ROMK hit retest: 0.072

What do the screens show for `COc1ccccc1NC(C)C(=O)Nc1ccc(C(C)=O)cc1` (stereo not given)?
WT yeast gro inh: 0; L major viab: -1; Diaph inh CS: 24; Diaph act CS: 0.8; KCC2 mod: 1.2

Results for CCC(C)NC(=O)COc1ccc(OCc2ccccc2)cc1 (stereo not given) ?
ROMK mod: -2.1; WT yeast gro inh: 19; L major viab: -6; Diaph inh CS: 8; Diaph act CS: 0.9; KCC2 mod: -0.86

Results for N#C/C(=C/c1ccc(N2CCCCCC2)o1)c1cccc(F)c1 ?
ROMK mod: -2.9*; WT yeast gro inh: 2; L major viab: 20; Diaph inh CS: 29; Diaph act CS: 0.7; KCC2 mod: -0.59; ROMK hit retest: 0.057*

What do the screens show for `CCOC(=O)C1CCCN(C(=O)c2cc3c(=O)n4cccc(C)c4nc3n2C)C1` (stereo not given)?
L major viab: -3; KCC2 mod: -1.8

Results for COc1ccc(N2CCN(C(=N)/C(C(C)=O)=C(\C)O)CC2)cc1 ?
WT yeast gro inh: -4; L major viab: -4; Diaph inh CS: 12; Diaph act CS: 0.9; KCC2 mod: -0.15

How did O=C1CN(C(=O)COC(=O)c2ccccc2NCc2ccco2)c2ccccc2N1 do in these assays?
ROMK mod: -0.0011; WT yeast gro inh: -2; L major viab: 20; Diaph inh CS: 19; Diaph act CS: 0.8; KCC2 mod: 0.028

Results for Cc1ccc(/C=[N+](\[O-])c2ccc(N(C)C)cc2)c2nsnc12 ?
WT yeast gro inh: 77*; L major viab: 32; Diaph inh CS: 41; Diaph act CS: 0.6; ROMK hit retest: 0.047*

Results for Cc1ccc2c(n1)sc1c(N)ncnc12 ?
ROMK mod: 4.6*; WT yeast gro inh: 5; L major viab: -3; Diaph inh CS: 12; Diaph act CS: 0.9; ROMK hit retest: 0.092

How did CCOC(=O)C1=C(N)OC2=C(C(=O)CC(C)(C)C2)C1c1cc(CSc2nnnn2C)cs1 (stereo not given) do in these assays?
ROMK mod: -4.1*; WT yeast gro inh: -2; L major viab: 10; Diaph inh CS: 7; Diaph act CS: 0.9; KCC2 mod: -0.41; ROMK hit retest: inconclusive

Results for Cc1c(NC(=O)c2ccc(F)c(S(=O)(=O)N3CCOCC3)c2)c(=O)n(-c2ccccc2)n1C ?
WT yeast gro inh: 1; L major viab: -3; Diaph inh CS: -3; Diaph act CS: 1; KCC2 mod: 2.4

What do the screens show for `CCOc1cc(Br)c(/C=C2/C(=O)N(C)C(=S)N2CC(=O)OC)cc1OC`?
ROMK mod: -2.6*; WT yeast gro inh: 17; L major viab: 7; KCC2 mod: -0.019; ROMK hit retest: 0.075
